Measured values from ChEMBL document CHEMBL4350999, “Enhanced tumor retention of NTSR1-targeted agents by employing a hydrophilic cysteine cathepsin inhibitor” (Eur J Med Chem, 2019).
Activity calls are given as the source filed them. No cut-off for these calls is given here.

How the values were obtained:
[1] = biological target: T1, Procathepsin L (Homo sapiens, UniProt P07711); assay: Inhibition of human liver cathepsin L assessed as inhibition constant using Z-Phe-Arg-AMC as substrate measured every 5 mins for 1 hr by fluorescence assay
In short: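 Human liver cathepsin L in acetate buffer pH 5.5 (340 mM sodium acetate, 60 mM acetic acid, 1 mM EDTA, 3 mM DTT). Biological triplicate.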
Target sequence in this assay (P07711 whole entry): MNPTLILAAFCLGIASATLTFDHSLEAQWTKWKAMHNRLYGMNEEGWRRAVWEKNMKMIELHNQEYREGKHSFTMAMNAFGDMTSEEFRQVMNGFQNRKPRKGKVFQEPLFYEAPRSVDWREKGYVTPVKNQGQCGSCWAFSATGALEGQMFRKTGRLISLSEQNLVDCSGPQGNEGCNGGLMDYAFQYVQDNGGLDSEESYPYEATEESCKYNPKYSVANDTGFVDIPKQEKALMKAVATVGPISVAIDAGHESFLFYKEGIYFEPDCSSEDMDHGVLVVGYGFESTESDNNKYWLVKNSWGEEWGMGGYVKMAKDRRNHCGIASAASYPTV

[2] = Drug distribution in human HT-29 cells assessed as adduct signals at 24 hrs relative to baseline; assay type: ADME, cell-based; conditions: ht-29, 24 h
In short: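 HT-29 cells preloaded 4 h with 177Lu conjugate (0.74 MBq), washed and chased in fresh medium. Lysates taken at 0 and 24 h and run on SDS-PAGE autoradiography; adduct band radioactivity at 24 h expressed relative to the 0 h intensity.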

[3] = Drug uptake in pancreas of SCID mouse xenografted with human HT-29 cells using 177Lu labelled compound at 0.37 MBq/mouse, iv co-treated with D-lysine at 40 mg/kg measured at 24 hrs by gamma counter analysis; assay type: ADME, organism-based; conditions: in vivo
In short: (§1)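 Female SCID mice bore s.c. HT-29 xenografts (5 × 10^6 cells in Matrigel, about 80 mm3). D-lysine 40 mg/kg was co-injected i.v. with 10 μCi (0.37 MBq) of purified 177Lu-conjugate. Tissues were harvested at 24 h, weighed and gamma-counted, reported as %ID/g; mean ± SD, n = 5.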

[4] = Drug retention in kidney lysates of mouse xenografted with human HT-29 cells assessed as macromolecule associated radioactivity at 29.6 MBq measured after 72 hrs using 177Lu labelled compound by gamma counter analysis relative to control; assay type: ADME, tissue-based; conditions: in vivo
In short: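 HT-29 xenograft mice given 800 μCi (29.6 MBq) 177Lu conjugate i.v. and killed at 72 h. Tumor, liver and kidney homogenized in RIPA with protease inhibitor and supernatants run on SDS-PAGE autoradiography. Other supernatant aliquots filtered through 10 kDa MWCO devices to give the % macromolecule-associated radioactivity; n = 3.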

[5] = Ratio of drug uptake in SCID mouse xenograted with human HT-29 cells assessed as tumour retention to drug uptake in kidney of SCID mouse xenografted with human HT-29 cells cotreated with D-lysine at 40 mg/kg measured after 24 hrs using 177Lu labelled compound; assay type: ADME, organism-based, Tumor/Kidney; conditions: in vivo
In short: (§2)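 HT-29 s.c. xenografts in female SCID mice. 177Lu conjugate given i.v. by tail vein at 10 μCi (0.37 MBq)/mouse, co-injected with D-lysine 40 mg/kg. Tissues were taken at 24 h, weighed and gamma counted. Uptake expressed as %ID/g (n = 5, mean ± SD); tumor-to-tissue ratios derived from these values.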

[6] = Ratio of drug uptake in SCID mouse xenograted with human HT-29 cells assessed as tumour retention to drug uptake in liver of SCID mouse xenografted with human HT-29 cells cotreated with D-lysine at 40 mg/kg measured after 24 hrs using 177Lu labelled compound; assay type: ADME, organism-based, Tumor/Liver; conditions: in vivo
[7] = biological target: Cathepsin B (Homo sapiens, UniProt P07858); assay: Binding affinity to human liver cathepsin B assessed as protein-conjugate adduct formation at 0.74 MBq incubated for 30 mins in presence of E-64 using 177Lu labelled compound by SDS-PAGE analysis; conditions: 0.74 M
In short: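 Purified human liver CatB or CatL (3 nM) in 50 mM sodium acetate/1 mM EDTA pH 5.0 incubated 30 min with 177Lu conjugate (500,000 cpm) in Tris/MgCl2/DTT buffer pH 5.5, alone or with E-64 (10 μM) or N1 (20 μM). Mixtures heated 85 °C 2 min, run on 16% tris-glycine gel at 110 V for 90 min, and read by phosphor autoradiography.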

[8] = biological target: T1, Procathepsin L; assay: Inhibition of human liver cathepsin L using Z-Phe-Arg-AMC as substrate assessed as second order rate constant measured every 5 mins for 1 hr by fluorescence assay
In short: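 Human liver cathepsin L in acetate buffer pH 5.5 (340 mM sodium acetate, 60 mM acetic acid, 1 mM EDTA, 3 mM DTT). Conjugate 1–500 nM; Z-Phe-Arg-AMC 100 μM; 37 °C. […] Biological triplicate.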
Target sequence in this assay (P07711 114-333 limits assumed): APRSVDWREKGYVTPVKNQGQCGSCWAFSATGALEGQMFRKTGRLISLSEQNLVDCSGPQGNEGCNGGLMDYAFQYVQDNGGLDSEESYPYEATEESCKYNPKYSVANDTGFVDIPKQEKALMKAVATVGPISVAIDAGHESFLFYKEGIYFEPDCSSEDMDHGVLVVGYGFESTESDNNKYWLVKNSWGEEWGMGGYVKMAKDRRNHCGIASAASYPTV

[9] = Drug uptake in brain of SCID mouse xenografted with human HT-29 cells using 177Lu labelled compound at 0.37 MBq/mouse, iv co-treated with D-lysine at 40 mg/kg measured at 24 hrs by gamma counter analysis; assay type: ADME, organism-based; conditions: in vivo; in short: as §1
[10] = Ratio of drug uptake in SCID mouse xenograted with human HT-29 cells assessed as tumour retention to drug uptake in blood of SCID mouse xenografted with human HT-29 cells cotreated with D-lysine at 40 mg/kg measured after 24 hrs using 177Lu labelled compound; assay type: ADME, organism-based, Tumor/Blood; in short: as §2
[11] = Drug uptake in bone of SCID mouse xenografted with human HT-29 cells pretreated for 1 hr with colchicine at 1 mg/kg, ip followed by 177Lu labelled compound at 0.37 MBq/mouse, iv measured at 24 hrs by gamma counter analysis; assay type: ADME, organism-based, Bone element; conditions: in vivo
In short: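 HT-29 flank xenografts in female SCID mice (5 × 10^6 cells in Matrigel, about 80 mm3). Colchicine 1 mg/kg was given i.p. before a tail-vein injection of 10 μCi (0.37 MBq) of purified 177Lu-conjugate. Tissues were taken at 24 h, weighed and gamma-counted as %ID/g; mean ± SD, n = 5.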

[12] = Ratio of drug uptake in SCID mouse xenograted with human HT-29 cells assessed as tumour retention to drug uptake in pancreas of SCID mouse xenografted with human HT-29 cells cotreated with D-lysine at 40 mg/kg measured after 24 hrs using 177Lu labelled compound; assay type: ADME, organism-based, Tumor/Pancreas; conditions: in vivo
[13] = Ratio of drug uptake in SCID mouse xenograted with human HT-29 cells assessed as tumour retention to drug uptake in muscle of SCID mouse xenografted with human HT-29 cells cotreated with D-lysine at 40 mg/kg measured after 24 hrs using 177Lu labelled compound; assay type: ADME, organism-based, Tumor/Muscle; conditions: in vivo
[14] = Drug uptake in blood of SCID mouse xenografted with human HT-29 cells using 177Lu labelled compound at 0.37 MBq/mouse, iv co-treated with D-lysine at 40 mg/kg measured at 24 hrs by gamma counter analysis; assay type: ADME, organism-based; conditions: in vivo
In short: (§3)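 Female SCID mice bearing s.c. flank HT-29 xenografts (5 × 10^6 cells in Matrigel, ~80 mm3). Given 10 μCi (0.37 MBq) 177Lu conjugate i.v. by tail vein; groups sacrificed at 4, 24, 72 h. Tissues weighed and gamma-counted as %ID/g, excretion as %ID; n = 5, mean ± SD. Blocking arms: colchicine 1 mg/kg i.p. beforehand, or D-lysine 40 mg/kg co-injected.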

[15] = Drug uptake in blood of SCID mouse xenografted with human HT-29 cells pretreated for 1 hr with colchicine at 1 mg/kg, ip followed by 177Lu labelled compound at 0.37 MBq/mouse, iv measured at 24 hrs by gamma counter analysis; assay type: ADME, organism-based; conditions: in vivo; in short: as §3
[16] = Ratio of drug uptake in SCID mouse xenograted with human HT-29 cells assessed as tumour retention to drug uptake in small intestine of SCID mouse xenografted with human HT-29 cells cotreated with D-lysine at 40 mg/kg measured after 24 hrs using 177Lu labelled compound; assay type: ADME, organism-based, Tumor/Small intestine; conditions: in vivo

Ki [1]: 76 nM
Drug uptake [2]: 55%
Drug uptake [3]: 0.14 % ID/g
Drug uptake [4]: 80%
Ratio [5]: 0.2
Ratio [6]: 9.6
Activity [7]: inactive
K [8]: 24000 M⁻¹ s⁻¹
Drug uptake [9]: 0.02 % ID/g
Kp at 24 h [10]: 299
Drug uptake [11]: 0.36 % ID/g
Ratio [12]: 75
Ratio [13]: 250
Drug uptake [14]: 0.02 % ID/g
Drug uptake [15]: 0.06 % ID/g
Ratio [16]: 4
Structure (SMILES): Cc1cc(O)cc(C)c1C[C@H](NC(=O)[C@@H]1CCCN1C(=O)[C@H](CCCNC(=N)N)NC(=O)[C@H](CCCNC(=N)N)N(C)C(=O)[C@@H]1CCCN1C(=O)[C@H](CCCCN)NC(=O)[C@@H](CO)NC(=O)[C@@H](CO)NC(=O)[C@@H](CO)NC(=O)[C@H](Cc1cn(CCNC(=O)[C@H](CCCNC(=N)N)NC(=O)[C@H](CC(C)C)NC(=O)C2OC2C(=O)O)nn1)NC(=O)CN1CCN(CC(=O)O)CCN(CC(=O)O)CCN(CC(=O)O)CC1)C(=O)N[C@H](C(=O)N[C@@H](CC(C)C)C(=O)O)C(C)(C)C (stereo partly specified)
